Compound activity as filed in PubChem.
M5 ag: CHRM5 agonism in calcium assay; P08912; CHO-K1 hM5 cells, Fluo-8 calcium fluorescence; 0% DMSO wells, 100% maximal acetylcholine response; activation, % at 3 µM; hit rate 0.19% among 360,000; AID 624037;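 active means activation above the run's mean over test compounds plus 3 SD, cut at about 23% in these data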;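 further: signal is peak over basal fluorescence ratio across the kinetic read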
CHRM4 antagonist: blocks acetylcholine activation of human M4 receptor; CHO-hM4 cells, ACh EC80, Fluo-8 calcium fluorescence; inhibition, % at 3 µM; hit rate 0.73% among 360,000; AID 624125; P08173;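 active means inhibition above its plate's cutoff, the mean inhibition of sample wells plus 3 SD, cut at about 27% in these data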;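 further: 0% = acetylcholine EC80 with DMSO and 100% = DMSO without agonist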
Target sequence (P08173 whole entry, looked up): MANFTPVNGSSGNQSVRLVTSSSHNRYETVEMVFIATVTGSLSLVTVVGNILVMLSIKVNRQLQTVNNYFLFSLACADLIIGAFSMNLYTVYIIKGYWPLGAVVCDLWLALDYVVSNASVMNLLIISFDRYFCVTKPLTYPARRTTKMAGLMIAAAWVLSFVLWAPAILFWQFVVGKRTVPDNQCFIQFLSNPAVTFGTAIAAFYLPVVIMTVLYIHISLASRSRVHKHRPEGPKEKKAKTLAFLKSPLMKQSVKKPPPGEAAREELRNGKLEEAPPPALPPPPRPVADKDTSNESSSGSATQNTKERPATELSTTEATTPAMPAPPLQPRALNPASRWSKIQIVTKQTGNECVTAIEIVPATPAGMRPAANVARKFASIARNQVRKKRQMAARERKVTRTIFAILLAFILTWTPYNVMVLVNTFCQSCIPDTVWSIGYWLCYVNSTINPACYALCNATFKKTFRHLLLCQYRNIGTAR
M4 PAM: CHRM4 positive allosteric modulation | CHO-K1 hM4/Gqi5, Fluo-8 calcium fluorescence, ACh EC20; 0% = ACh EC20, 100% = maximal ACh | activation, % at 3 µM | P08173 | hit rate 0.4% among 360,000;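 active means activation above its plate's cutoff, the mean activation of sample wells plus 3 SD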
M4 ag: agonists of human muscarinic M4 receptor (CHRM4); P08173; CHO-K1 hM4/Gqi5, Fluo-8 calcium fluorescence; vehicle 0%, full acetylcholine response 100%; activation, % at 3 µM; hit rate 0.14% among 360,000;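 active means activation above the run mean over all test wells plus 3 SD, cut at about 32% in these data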;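 further: peak over basal fluorescence ratio per well then scaled between controls; 0% = DMSO wells and 100% = acetylcholine at EC100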
CHRM5 PAM: potentiates acetylcholine response at human M5 receptor; P08912; CHO-K1 hM5, Fluo-8 calcium, ACh EC20 PAM; 0% = ACh EC20, 100% = ACh EC100; activation, % at 3 µM; hit rate 0.3% among 360,000; AID 624038;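 active means activation above the run cutoff, the mean activation of all test compounds plus 3 SD, cut at about 18% in these data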
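System – CHO-K1 hM5 cells · Compound – 3 µM, single dose · Incubation – compound preincubation 140 s before EC20 acetylcholine addition · Technique – Fluo-8 calcium fluorescence · Measure – Max/basal fluorescence ratio as % of EC20–EC100 ACh window · Benchmarks – low control EC20 acetylcholine (0%), high control EC100 acetylcholine (100%) · Replication – singlicate, one well per test compound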
M5 antag: blocks acetylcholine activation of human M5 receptor | hit rate 0.59% among 360,000 | inhibition, % at 3 µM | CHO-hM5 cells, Fluo-8 calcium fluorescence, ACh EC80 | P08912;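 active means inhibition above a per-plate cutoff, the mean of that plate's test compounds plus 3 SD, cut at about 27% in these data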;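 further: 0% = acetylcholine EC80 with DMSO and 100% = DMSO without agonist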
Starred values were filed as active, the others as inactive; ! = repeats disagree. In the library only some 1.8% were active in any assay of this set; here they are far more common.

SMILES | M5 ag | CHRM4 antagonist | M4 PAM | M4 ag | CHRM5 PAM | M5 antag
COc1cccc(Nc2ncccc2C(=O)Nc2ccccc2)c1 | -8 | -3 | -2 | 1 | 19* | 5
Cc1ccc(-n2nc3c(n2)/C(=N/O)CC/C3=N\O)cc1 | -4 | 0 | 13 | 0 | 34* | -3
COc1ccccc1C(=O)NCCC(=O)NCc1cccs1 | 2 | 7 | -3 | 0 | 4 | -1
Cc1cn(C(C)C)c(=O)n(-c2ccccc2)c1=O | 2 | 5 | 2 | 0 | 3 | 1
Cc1ccc2cc(CN(Cc3ccc4c(c3)OCO4)Cc3nnnn3Cc3ccco3)c(=O)[nH]c2c1C | -3 | -3 | 23* | 3 | 7 | -2
CCn1c(SCCN2CCCCC2)nnc1-c1ccc(S(=O)(=O)N2CCOCC2)cc1 | -17 | 33* | -17 | 0 | -2 | 12
Cc1cccc([C@@H]2[C@@H]3C(=O)N(Cc4ccccc4)C(=O)[C@@H]3[C@]3(CC(C)C)C(=O)N(c4cccc(F)c4)C(=O)N23)c1 | 3 | -10 | 3 | 2 | 6 | -2
CC(C)CC1C(=O)N(Cc2cn(CCC3OCCO3)nn2)CCS(=O)(=O)N1Cc1ccc(-c2cccc(N(C)C)c2)cc1 (stereo unspecified) | 2 | 2 | -6 | 15 | -2 | 9
CC1Cc2ccccc2N1C(=O)CCn1cccn1 (stereo unspecified) | 0 | 5 | -2 | 1 | 1 | 4
CCOc1ccc(CCNC(=O)Cn2cccc2C(=O)c2ccccc2)cc1OCC | -3 | 12 | -6 | 0 | -1 | 11
Cn1c(COc2ccccc2O)[n+](C)c2ccccc21 | -5 | -14 | -1 | 2 | -2 | 8
CC(C)(C)NC(=O)C(c1cc2ccccc2o1)n1c(=O)c(-c2ccco2)nc2ccccc21 (stereo unspecified) | 1 | 4 | 2 | -2 | -5 | 4
CC(NC(=O)c1ccc(Cl)cc1Cl)C(c1ccccc1)N1CCOCC1 (stereo unspecified) | -3 | -1 | 2 | 0 | -3 | 7
CCc1nc2c(OCc3ccc(F)c(F)c3)cccn2c1N(C)C(=O)c1ccc(C)cc1 | -3 | 3 | -5 | -1 | -2 | 9
Cc1cc(C(c2ccc(O)cc2)c2cc(C)c(O)cc2C)c(C)cc1O | 37* | 8 | -7 | 30 | -1 | 7
Cc1ccc(C(=O)OCN2C(=O)c3ccccc3C2=O)cc1S(=O)(=O)N1CCOCC1 | -3 | -22 | -3 | 5 | 4 | -6
Cc1ccccc1NC(=O)CCC(=O)N/N=C/c1cccnc1 | -4 | 1 | 5 | 1 | -4 | 12
Cc1ccsc1/C=N/NC(=O)c1nnn(-c2nonc2N)c1-c1ccc2c(c1)OCO2 | 7 | 3 | 9 | 4 | 6 | -6
C=C1CC2(OC1=O)c1ccccc1CCc1ccccc12 | -10 | 48* | -8 | 3 | -5 | 17
CC(=O)Nc1ccc(OCC(=O)c2cc(C)ccc2C)cc1 | 2 | 2 | 19* | 0 | 5 | -1
Cc1ccccc1C(OCCN(C)C)c1ccccc1 (stereo unspecified) | -1 | 62* | -18 | 2 | -19 | 92*
O=C(Nc1ccc(N2CCOCC2)cc1N1CCOCC1)c1cccc([N+](=O)[O-])c1 | -6 | 2 | 0 | 1 | -1 | -3
COC(=O)c1cccc(NC(=O)CCNC(=O)c2ccco2)c1 | -3 | -9 | -2 | 4 | -2 | 14
CCOC(=O)c1[nH]cnc1C(=O)N1CCN(C(=O)OC(C)(C)C)CC1 | -3 | -9 | 24* | 1 | 9 | -10
CCOC(=O)C1CCN(c2cc3c(cc2NC(=O)c2ccccc2Cl)n(C)c(=O)n3C)CC1 | -7 | 9 | -8 | 12 | -12 | 26
SMILES | M5 ag | CHRM4 antagonist | M4 PAM | M4 ag | CHRM5 PAM | M5 antag
COc1ccc2c(c1)OC[C@H]1[C@H]2N2C(=O)c3ccccc3NC(=O)[C@@]2(C)[C@H]1c1ccccc1 | -6 | 56* | -11 | 2 | -20 | 12
CCOC(=O)C1(CCCc2ccccc2)CCN(C2CCSCC2)CC1 | -11 | 8 | -20 | 3 | -21 | 30*
N#Cc1ccccc1OCC(=O)OCC(=O)N1CCCC1 | 2 | 2 | 4 | -1 | -6 | 16
CC(C)[C@H](NC(=O)OCc1ccccc1)C(=O)OCC(=O)NC1(C#N)CCCC1 | -5 | 1 | 16* | 1 | 11 | -2
CN(C)c1ccc(C2N3CC4(C)CN2CC(C)(C3)C4O)cc1 (stereo unspecified) | -1 | -29 | 11 | 1 | 1 | -10
COc1ccccc1CCNC(=O)C(=O)c1cn(CC(=O)N2CCCC2)c2ccccc12 | -2 | -23 | 0 | 8 | 1 | -7
FC(F)(F)c1cc(CCN2CCNC[C@@H]2CC2CCCCC2)cc(C(F)(F)F)c1 | -11 | 29* | -8 | 0 | -39 | 26
CCCC(c1nnnn1Cc1ccco1)N1CCN(C(=O)c2ccco2)CC1 (stereo unspecified) | -8 | -12 | 20* | 1 | 1 | -14
CC1(OC(=O)C2CCCC2)C(=O)C=C2C=C(c3ccsc3)N(CCCCO)C=C2C1=O (stereo unspecified) | -1 | -3 | -3 | 1 | 3 | 7
CN(C)CCNc1oc(COc2cccc(Cl)c2)nc1C#N | 1 | 15 | -4 | 1 | 4 | -5
COc1ccccc1C(=O)NCC(=O)NCCc1ccc(Cl)cc1 | 0 | -9 | 8 | 2 | 1 | 10
OC1(c2cccs2)CN(c2ccc(Cl)cc2)C2=[N+]1CCCC2 (stereo unspecified) | -18 | 30* | -24 | 1 | -32 | 29*
COc1ccc2cc(C3(C)NC(=O)N(CC(=O)N4CCCCC4)C3=O)ccc2c1 (stereo unspecified) | 7 | -1 | 0 | 6 | 1 | -4
O=C(O)CSCC(=O)N1N=C2/C(=C/c3ccccc3)CCCC2C1c1ccccc1 (stereo unspecified) | -2 | -40 | 16* | 1 | 1 | 1
CN(C)S(=O)(=O)c1cccc(-c2nnc(SCC(=O)NCCCCCC(=O)O)n2-c2ccc(F)cc2)c1 | -6 | -6 | 25* | 4 | -5 | -1
O=S(=O)(c1ccccc1)N1CCN(c2ccccc2)CC1 | 0 | -10 | -1 | 1 | 2 | -10
O=C1CSC(=S)N1/N=C/c1cc(Br)c(O)c(Br)c1 | 200* | 54* | -30 | 401* | -20 | 48*
O=C(C(Cl)Cl)N1CC2CCC(CC2)C1 | -9 | -4 | 2 | 0 | 18* | -9
CCOC(=O)C1CCCN(C/C(O)=C(\C#N)c2nc(-c3ccccc3)cs2)C1 (stereo unspecified) | 23* | -4 | 3 | 5 | -6 | -3
c1ccc(C(c2ccccc2)c2noc(CN3CCN(C4CCCC4)CC3)n2)cc1 | -11 | 30* | -21 | 0 | -20 | 11
CCCCCCCCNC(=S)NCCN1CCCCC1 | -4 | 5 | -13 | 7 | -6 | -10
